Screens: PubChem, several laboratories
A selection: hits, their analogues and other compounds. The true share with any hit is near 3.3%.
NFkB transloc pot – enhances IL-1B driven NFkB nuclear translocation; HUVEC IL-1B NFkB p65 nuclear translocation imaging; activation, % at 2 µM; 0.3% of 94,000 active; AID 819;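 active means activation above 40%, about the mean plus 3 SD, also judged a hit on visual image review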;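 further: percent activation is computed from the nuclear over cytoplasmic p65 intensity ratio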
NFkB transloc inh – blocks IL-1B driven NFkB nuclear translocation in HUVEC cells; HUVEC IL-1B NFkB p65 nuclear translocation imaging; inhibition, % at 2 µM; 0.43% of 94,000 active; AID 796;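 active means inhibition above about 30% together with a positive call from visual inspection of the well image, limit read from the data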;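 further: nuclear over cytoplasmic p65 intensity ratio measured by imaging; 0% = IL-1B stimulated DMSO wells and 100% = unstimulated DMSO wells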
HIV Rev-RRE inh – inhibitors of HIV-1 Rev-RRE RNA interaction. inhibition, % at 8 µM. 0.79% of 97,000 active. Rev peptide-RRE RNA binding, FRET. AID 704. P05866;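 active means inhibition above the screen-wide mean plus 3 SD, cut at about 35% in these data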;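 further: 0% = median DMSO wells and 100% = median Neomycin B control wells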
Target sequence (P05866 whole entry, looked up): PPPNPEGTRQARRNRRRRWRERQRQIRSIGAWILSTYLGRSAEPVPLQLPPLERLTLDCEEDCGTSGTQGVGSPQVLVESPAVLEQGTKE
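assay system = Cy5-tagged RRE RNA duplex with fluorescein-tagged Rev peptide | incubation = 5 + 15 min at 25 °C | also added = labelled Rev peptide | measure = % inhibition of FRET ratio versus controls | benchmarks = DMSO wells as 0% and neomycin B wells as 100% inhibition | measured by = FRET fluorescence readout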
HUVEC tox IL1B – toxic to HUVEC cells under IL-1B stimulation; HUVEC cell count loss, Hoechst imaging, IL-1B stimulated; cell count reduction, % at 2 µM; 0.41% of 94,000 active; AID 845;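 active means cell count reduction more than 3 SD above the screen-wide mean, cut at about 70% in these data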;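 further: normalized per plate to untreated control cells as the no-loss baseline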
Measles CPE – protection of cells from measles virus; Measles virus-infected cells, CPE protection, absorbance; protection (pct of control), % at 4 µM; 1.5% of 140,000 active; AID 841; in the data active means protection mostly above about 24%, no sharp cut-off; inactive means mostly below about 26%
FAK inh – blocks human focal adhesion kinase activity | Q05397 | biochemical FAK kinase activity assay | inhibition, %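 (tested at 7 µM)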 | 0.84% of 97,000 active; in the data active means inhibition above about 19%;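 further: 0% = DMSO and 100% = reference compound high control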
Numbers without * were called inactive; . = no result shown; [ ] = remark or other dose.

SMILES	NFkB transloc pot	NFkB transloc inh	HIV Rev-RRE inh	HUVEC tox IL1B	Measles CPE	FAK inh
CCOC(=O)C1=C(NC(=S)NC(=O)c2ccccc2)c2ccccc2CC1(C)CC (stereo not given)	.	.	.	.	24.7	.
O=C(COC(=O)c1ccc(Br)o1)Nc1cccc(S(=O)(=O)N2CCCCCC2)c1	1.7	-1.7	14.7	3.6	34.4*	-1.0
CCOC(=O)C1=C(C)NC2=C(C(=O)CC(c3cccs3)C2)C1c1cccs1 (stereo not given)	39.8	-39.8	9.7	-8.9	7.7	21.3*
COc1cccc(CNC(=O)c2nnn(-c3ccc(OC(F)(F)F)cc3)c2N)c1	8.2	-8.2	-0.3	15.1	6.8	2.7
CC(C)OC(=O)c1c2nc3ccccc3nc2n2c1[nH]c(=O)c1ccccc12	-22.8	22.8	69.5*	-9.7	25.5	-0.3
Cc1ccc(CSc2ncnc3c2cnn3-c2ccccc2)cc1	.	.	.	.	1.6	.
COC(=O)/C=C/c1ccc(OC(=O)c2ccncc2)cc1	.	.	.	.	1.2	.
COc1ccc(S(=O)(=O)N2CCCC(C(=O)O)C2)cc1 (stereo not given)	-34.3	34.3*	12.7	33.3	5.5	-2.5
COCc1cc(Sc2c(Cl)cccc2Cl)nc(-c2ccccc2)n1	6.9	-6.9	10.9	87.9*	13.5	-1.2
CCOc1cc(N2CCOCC2)c(OCC)cc1NC(=O)CN1CCCC1	.	.	.	.	3.3	.
CCCOC(=O)C1=C(C)NC2=C(C(=O)CCC2)C1c1cccs1 (stereo not given)	14.2	-14.3	0.9	-105.7	2.1	12.7
NS(=O)(=O)c1cccc(NC(=S)NC(=O)C23CC4CC(CC(C4)C2)C3)c1	.	.	.	.	44.3*	.
CC1CCN(c2cc(N3CCN(C(=O)c4ccc(F)c(F)c4)CC3)c([N+](=O)[O-])cc2F)CC1	.	.	.	.	4.1	.
C/C(=N\O)C(=O)NCCCNCCCN(C)C	-18.0	18.0	10.6	4.8	48.9*	-0.6
CC(C)C(NC(=S)Nc1ccccc1)C(=O)O (stereo not given)	.	.	.	.	2.2	.
COc1ccc(OC(C)C(=O)NCc2cccnc2)cc1 (stereo not given)	-13.0	13.0	9.3	93.0*	6.0	-0.7
NC1=NC2(CCCCC2)N=C(Nc2ccc(Br)cc2)N1	.	.	.	.	11.8	.
CCN1CCN(C(=O)c2ccc(COc3ccc(Cl)cc3)o2)CC1	-3.3	3.3	6.1	-3.7	41.9*	0.4
CCOC(=O)CC(NS(=O)(=O)Cc1ccccc1)c1ccc(C)cc1 (stereo not given)	.	.	.	.	10.9	.
COc1ccc(N(CC(=O)N2CCN(C)CC2)S(C)(=O)=O)cc1OC	-4.4	4.4	1.3	-25.3	50.5*	-1.0
COc1ccc(C2C(C(C)=O)=C(C)N=c3s/c(=C\c4cc(C)n(C)c4C)c(=O)n32)c(OC)c1 (stereo not given)	-8.1	8.1	127.8*[fluorescence artefact?]	-9.5	7.7	-3.4
COc1ccc(N(CC(=O)N2CCc3ccccc3C2)S(C)(=O)=O)cc1OC	6.5	-6.5	1.2	1.8	10.4	-0.2
O=c1c2ccccc2cnn1Cc1n[nH]c(=S)n1-c1ccccc1Cl	.	.	.	.	8.9	.
COc1ccc(NS(=O)(=O)c2ccc(NC(=S)NC(=O)/C=C/c3ccccc3)cc2)nn1	.	.	.	.	33.5	.
O=C(COc1ccccc1Br)N1CCN(c2ccccc2)CC1	7.8	-7.8	6.1	-0.8	8.0	1.0
SMILES	NFkB transloc pot	NFkB transloc inh	HIV Rev-RRE inh	HUVEC tox IL1B	Measles CPE	FAK inh
CCN1C(=O)C(CC(=O)NCc2ccc(Cl)cc2)N(CC)C1=O (stereo not given)	14.3	-14.3	7.3	1.0	5.3	-1.8
CSc1nc(-c2ccccc2)nc2[nH]ccc(=O)c12	-0.2	0.2	7.7	-62.3	.	22.1*
Cc1onc(-c2ccccc2Cl)c1C(=O)Nc1ccccc1	0.1	-0.1	0.8	-12.7	15.9	2.2
CC1Cc2ccccc2N1C(=O)CN1CCC(n2nnc3cc(C(F)(F)F)ccc32)CC1 (stereo not given)	-8.0	8.0	8.8	-11.5	8.5	0.8
O=C(Nc1cccn(Cc2c(Cl)cccc2Cl)c1=O)c1ccccc1Cl	2.9	-2.9	9.7	0.2	48.0*	-0.6
CCN(c1ccccc1)S(=O)(=O)c1ccc(C(=O)Oc2ccc(C(C)=O)cc2)cc1	.	.	.	.	12.0	.
COCCNc1ncnc2c1cnn2-c1ccc(Cl)cc1	36.3	-36.3	-3.8	5.0	2.4	-0.7
CCc1nnc(NC(=O)CCC(=O)N2CCCC2)s1	79.4*	-79.4	8.8	20.6	27.2	3.3
O=S(=O)(NCc1ccco1)c1ccc(Cl)nc1	.	.	.	.	15.0	.
Cc1ccc(S(=O)(=O)N2CCOCC2)cc1NC(=O)Cn1ccsc1=N	40.3*	-40.3	1.0	-3.5	7.6	2.2
CCOc1ccccc1-c1nc(-c2ccc(NC(=O)c3ccc(Br)o3)cc2)no1	-2.2	2.2	3.7	-17.5	3.8	-0.6
CC(C)[C@H](NC(=O)NC1CCCc2ccccc21)C(=O)O (stereo not given in full)	-1.9	1.9	5.3	10.4	20.5*	0.9
CSc1nnc(C)c(/C=C/Nc2ccc(Cl)cc2)n1	-6.8	6.8	41.9*	1.3	27.0	5.1
Cc1ccc(/C=C/C2=Cc3c(sc(NC(=O)CSc4n[nH]c(N)n4)c3C#N)C(C)(C)C2)o1	-50.3	50.3*	47.4*	-23.2	6.9	13.0
Cc1ccc(C(=O)/C=C/c2ccccc2)o1	-9.8	9.8	79.9*	13.6	7.3	1.4
O=C(c1cc(C2CC2)on1)N1CCN(c2ccccc2)CC1	23.7	-23.7	-3.6	8.7	10.3	-1.1
CCCCCOC(=O)Cc1c(O)c2ccccc2[nH]c1=O	9.2	-9.2	5.6	24.1	4.2	-6.0
O=C(N/N=C/c1cc(Br)ccc1O)C(=O)Nc1ccccc1OC(F)(F)C(F)F	-11.1	11.1	48.6*	-27.3	3.5	-6.1
CCc1cccc(C)c1NC(=O)CN(C)Cc1ccccc1F	.	.	.	.	4.5	.
Cc1cc(C)c2c(N)c(C(=O)NCC3CCCCC3)sc2n1	5.7	-5.7	-0.6	0.5	25.5*	6.6
Cc1ccc(CNC(=O)/C(C#N)=C/c2ccc(C)s2)cc1	15.0	-15.0	1.4	-27.1	20.3*	0.1
COC(=O)/C(=N\Nc1ccc(Cl)cc1)Sc1nnc(-c2ccc(OC)cc2)n1C	.	.	.	.	11.8	.
O=C(Nc1ccc(S(=O)(=O)Nc2ccc(Cl)cc2)cc1)C1CCCO1 (stereo not given)	14.5	-14.5	6.5	11.9	39.6*	0.3
Clc1ccc(-c2noc(COc3ccccc3)n2)cc1	.	.	.	.	14.0	.
N=c1sccn1CC(=O)Nc1ccc(S(=O)(=O)N2CCOCC2)cc1	5.2	-5.2	5.5	-44.6	1.5	2.4
CCOC(=O)CN1C(=O)C(Sc2n[nH]c(-c3ccccc3)n2)CCc2ccccc21 (stereo not given)	-1.4	1.4	5.3	1.7	5.6	-1.4
COC(=O)C(/C=N/OCc1ccc([N+](=O)[O-])cc1)NC(=O)c1ccccc1 (stereo not given)	43.9*	-43.9	6.9	-3.2	19.0	0.8
